Measurements: publication PMC5576721 (Biochemistry, 2015)
“Also recorded” adds a separate entry of the source.

What was measured:
core^S [1] = experiment: SEC titration of C34-AL647 into core^S; format: binding, HIV-1; conditions: fits of 280 and 609+650 nm peak areas
core^SP [2] = experiment: SEC titration of C34-AL647 into core^SP; format: binding, HIV-1
6-helix = experiment: SEC-MALS binding stoichiometry with 6-helix; set-up: species or system HIV-1; conditions: 5-fold molar excess C34, 200 μg 6-helix, 10 mM Tris-HCl pH 7.6, 150 mM NaCl
core^S [3] = experiment: SEC-MALS binding stoichiometry with core^S; set-up: species or system HIV-1
core^SP [4] = experiment: SEC-MALS and SEC displacement of C38 / C38-AL647 from core^SP; format: binding, HIV-1; conditions: 5-fold molar excess C34, SEC–MALS, confirmed with core^SP-AL647
core^S [5] = experiment: Native-PAGE band shift with core^S; format: binding, HIV-1; conditions: 10 μM core^S, 30 min, room temperature, 20% homogeneous gel
core^S [6] = experiment: Circular dichroism of core^S with and without C34; set-up: species or system HIV-1
core^SP [7] = experiment: Circular dichroism of core^SP with and without C34; set-up: species or system HIV-1; conditions: core^SP 2.5 μM trimer, 5-fold excess C34, buffer A pH 7.6, 20 °C
Method in brief: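 CoreSP (N-HR and C-HR peptides counted as one unit) is used at 2.5 μM trimer, alone or with a 5-fold molar excess of C34, in 10 mM Tris-HCl pH 7.6 with 150 mM NaCl. Spectra are recorded at 20 °C in a 0.1 cm path-length flat cell. α-Helical content is estimated by CDNN.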

N-Cys core^S = experiment: DEER EPR of N-Cys core^S with and without C34; set-up: species or system HIV-1; conditions: 50 μM subunits, 1.2-fold molar excess C34, Q-band, 50 K
core^S [8] = experiment: ITC with core^S; format: binding, HIV-1; conditions: C34 0.05–0.1 mM into 5–10 μM core^S, 10 mM Tris-HCl pH 7.6, 150 mM NaCl, 25 °C, iTC200
5-helix [9] = conditions: 5-fold molar excess C34, 200 μg 5-helix, 10 mM Tris-HCl pH 7.6, 150 mM NaCl
5-helix [10] = test system: 5-helix
HIV-1 fusion = conditions: ref [17] Markosyan et al.; cited from earlier work
[11] = target: single-chain five-helix bundle (5-helix) (HIV-1) (UniProt P04578); experiment: SEC-MALS
[12] = target: single-chain six-helix bundle (6-helix) (HIV-1) (UniProt P04578); experiment: SEC-MALS
[13] = target: the molecule itself; experiment: composition gradient–MALS

With Ac-C-HR^628–661-NH2 [C34] as the molecule, how does the “cooperativity of binding to core^S” value (core^S [1]) read?
Its value is “no evidence of any cooperativity”.

And the “equilibrium constant for the exchange reaction of C34 with C38” value (core^SP [2]; core^SP, value in discussion)?
The value was 0.9.

What about the “cooperativity of exchange with core^SP” value (core^SP [2]; fits of 609+650 nm peak areas) of the same molecule?
Its value is “no evidence of any cooperativity”.

What about the “binding to 6-helix (stoichiometry)” value (6-helix) of the same molecule?
Its value is “weak binding of C34 as a 1:1 complex”.

And the “binding stoichiometry with core^S” value (core^S [3]; 5-fold molar excess C34, 10 mM Tris-HCl pH 7.6, 150 mM NaCl)?
Its value is “one core^S trimer to two C34 peptides with no dissociation of the core^S trimer; also recorded: binding of two C34 molecules to one core^S trimer”.

And the “evidence for a 1:3 core^S–(C34)3 complex” value (core^S [3]; SEC–MALS and band-shift assays)?
The value was “no evidence of the existence of a 1:3 core^S–(C34)3 complex”.

What about the “displacement of C38 from core^SP” value (core^SP [4]) of the same molecule?
The value was “binding of C34 to core^SP is accompanied by displacement of C38”.

And the “binding to core^S by native-PAGE” value (core^S [5])?
The value was “even at 3:1 and 3:2 core^S:C34 ratios (Figure 4C) a significant amount of complex comprising two C34 molecules bound to one core^S trimer is formed; also recorded: binding of C34 is clearly evident”.

What about the “increase in helicity of core^S on C34 binding” value (core^S [6]; core^S 7 μM trimer, 5-fold molar excess C34, buffer A pH 7.6, 20 °C) of the same molecule?
Its value is ~ 18%.

What about the “additional residues in helical conformation of core^S trimer” value (core^S [6]; two C34 bound, two C28 C-HR displaced, 5-fold molar excess C34) of the same molecule?
The value was 30 residues.

And the “change in helicity of core^SP on C34 binding” value (core^SP [7])?
The value was “no change in helicity”.

And the “effect of C34 on DEER dipolar evolution data / P(r) of N-Cys core^S” value (N-Cys core^S)?
Its value is “negligible effect”.

And the “heat signature in ITC with core^S” value (core^S [8])?
The value was “did not yield a heat signature”.

And the “binding to 5-helix (stoichiometry)” value (5-helix [9])?
Its value is “binds with a 1:1 stoichiometry”.

And the “binding to 5-helix by native-PAGE” value (5-helix [10]; native-PAGE, room temperature)?
Its value is “binding of C34 is clearly evident”.

What about the “stoichiometry of binding to 5-helix by native-PAGE” value (5-helix [10]; positive control) of the same molecule?
Its value is 1:1 stoichiometry of binding.

And the “time window of fusion inhibitory activity” value (HIV-1 fusion)?
The value was “can extend from the point at which the prehairpin intermediate of gp41 becomes accessible through the formation of late prebundle intermediates and labile pore formation, but not after irreversible formation of the six-helix bundle”.

Which stoichiometry N (C34 per 5-helix) [11] does the source give for “C34 peptide (chemically synthesized, Ac-C-HR^628–661-NH2) (from UniProt P04578 628-661)” here?
The stoichiometry N (C34 per 5-helix) was 1.

What about the stoichiometry N (C34 per 6-helix) [12] of the same molecule?
The stoichiometry N (C34 per 6-helix) was 1.

B1: core^S (N34^546–579-(L6)-C28^628–655), homotrimeric six-helix bundle of gp41 (domain or fragment)
chain: SGIVQQQNNLLRAIEAQQHLLQLTVWGIKQLQARSGGRGGWMEWDREINNYTSLIHSLIEESQNQQEK
Which Kd [13] does the source give for B1 here?
Its Kd is under 250 nM.
